ChEMBL document CHEMBL1165943, “Design and synthesis of new anticancer pyrimidines with multiple-kinase inhibitory effect” (Bioorg Med Chem, 2010)

Tests used:
Type in all cases: functional
HL-60(TB) = assay: Cytotoxicity against human HL-60(TB) cells assessed as cell growth at 10 uM; conditions: Homo sapiens, HL-60; read-out: Activity
Method in brief: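 Single-concentration 10 µM screen of HL-60(TB) within the 60-line panel, grown in RPMI 1640 with 5% FBS. The drug from DMSO stock is incubated 48 h at 37 °C, settled cells are TCA-fixed and SRB-stained, and absorbance is read at 515 nm. Percent growth is reported, and inhibition % is taken as 100 minus growth %.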

K562 = assay: Cytotoxicity against human K562 cells assessed as cell growth at 10 uM; conditions: Homo sapiens, K562; read-out: Activity
Method in brief: (§1)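 Single-dose screen at 10 μM across the 60-cell-line panel. Cells grown in RPMI 1640 with 5% FBS and 2 mM L-glutamine, seeded at 5,000–40,000 cells/well according to doubling time, and treated 24 h later. Exposure lasted 48 h at 37 °C, 5% CO₂. Adherent cells were fixed with cold TCA, suspension cells were fixed settled, and both were stained with SRB and read at 515 nm. Growth % was recorded, with inhibition % = 100 − growth %.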

MOLT-4 = assay: Cytotoxicity against human MOLT4 cells assessed as cell growth at 10 uM; conditions: Homo sapiens, MOLT-4; read-out: Activity; method in brief: as §1
EKVX = assay: Cytotoxicity against human EKVX cells assessed as cell growth at 10 uM; conditions: Homo sapiens, EKVX; read-out: Activity
Method in brief: (§2)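 Single-concentration screen at 10 μM across the 60-cell-line panel (nine tissue types); growth percentage recorded per cell line, with inhibition taken as 100 minus growth percentage.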

NCI-H226 = assay: Cytotoxicity against human NCI-H226 cells assessed as cell growth at 10 uM; conditions: Homo sapiens, NCI-H226; read-out: Activity; method in brief: as §1
NCI-H23 = assay: Cytotoxicity against human NCI-H23 cells assessed as cell growth at 10 uM; conditions: Homo sapiens, NCI-H23; read-out: Activity; method in brief: as §1
NCI-H322M = assay: Cytotoxicity against human NCI-H322M cells assessed as cell growth at 10 uM; conditions: Homo sapiens, NCI-H322M; read-out: Activity; method in brief: as §1
NCI-H460 = assay: Cytotoxicity against human NCI-H460 cells assessed as cell growth at 10 uM; conditions: Homo sapiens, NCI-H460; read-out: Activity; method in brief: as §1
NCI-H522 = assay: Cytotoxicity against human NCI-H522 cells assessed as cell growth at 10 uM; conditions: Homo sapiens, NCI-H522; read-out: Activity; method in brief: as §1
HCC 2998 = assay: Cytotoxicity against human HCC2998 cells assessed as cell growth at 10 uM; conditions: Homo sapiens, HCC 2998; read-out: Activity; method in brief: as §2
HCT-116 = assay: Cytotoxicity against human HCT116 cells assessed as cell growth at 10 uM; conditions: Homo sapiens, HCT-116; read-out: Activity; method in brief: as §2
HCT-15 = assay: Cytotoxicity against human HCT15 cells assessed as cell growth at 10 uM; conditions: Homo sapiens, HCT-15; read-out: Activity; method in brief: as §2
KM12 = assay: Cytotoxicity against human KM12 cells assessed as cell growth at 10 uM; conditions: Homo sapiens, KM12; read-out: Activity; method in brief: as §1
SF-268 = assay: Cytotoxicity against human SF268 cells assessed as cell growth at 10 uM; conditions: Homo sapiens, SF-268; read-out: Activity; method in brief: as §1
SF-295 = assay: Cytotoxicity against human SF295 cells assessed as cell growth at 10 uM; conditions: Homo sapiens, SF-295; read-out: Activity; method in brief: as §1
SF-539 = assay: Cytotoxicity against human SF539 cells assessed as cell growth at 10 uM; conditions: Homo sapiens, SF-539; read-out: Activity; method in brief: as §1
U-251 = assay: Cytotoxicity against human U251 cells assessed as cell growth at 10 uM; conditions: Homo sapiens, U-251; read-out: Activity; method in brief: as §1
LOX IMVI = assay: Cytotoxicity against human LOXIMVI cells assessed as cell growth at 10 uM; conditions: Homo sapiens, LOX IMVI; read-out: Activity; method in brief: as §1
Malme-3M = assay: Cytotoxicity against human MALME-3M cells assessed as cell growth at 10 uM; conditions: Homo sapiens, Malme-3M; read-out: Activity; method in brief: as §1
SK-MEL-5 = assay: Cytotoxicity against human SK-MEL-5 cells assessed as cell growth at 10 uM; conditions: Homo sapiens, SK-MEL-5; read-out: Activity; method in brief: as §1
UACC-257 = assay: Cytotoxicity against human UACC257 cells assessed as cell growth at 10 uM; conditions: Homo sapiens, UACC-257; read-out: Activity; method in brief: as §1
OVCAR-3 = assay: Cytotoxicity against human OVCAR-3 cells assessed as cell growth at 10 uM; conditions: Homo sapiens, OVCAR-3; read-out: Activity; method in brief: as §1
OVCAR-4 = assay: Cytotoxicity against human OVCAR4 cells assessed as cell growth at 10 uM; conditions: Homo sapiens, OVCAR-4; read-out: Activity; method in brief: as §1
OVCAR-5 = assay: Cytotoxicity against human OVCAR5 cells assessed as cell growth at 10 uM; conditions: Homo sapiens, OVCAR-5; read-out: Activity; method in brief: as §1
OVCAR-8 = assay: Cytotoxicity against human OVCAR8 cells assessed as cell growth at 10 uM; conditions: Homo sapiens, OVCAR-8; read-out: Activity; method in brief: as §1
SK-OV-3 = assay: Cytotoxicity against human SKOV3 cells assessed as cell growth at 10 uM; conditions: Homo sapiens, SK-OV-3; read-out: Activity; method in brief: as §1
786-0 = assay: Cytotoxicity against human 786-0 cells assessed as cell growth at 10 uM; conditions: Homo sapiens, 786-0; read-out: Activity; method in brief: as §2
A498 = assay: Cytotoxicity against human A498 cells assessed as cell growth at 10 uM; conditions: Homo sapiens, A498; read-out: Activity; method in brief: as §2
ACHN = assay: Cytotoxicity against human ACHN cells assessed as cell growth at 10 uM; conditions: Homo sapiens, ACHN; read-out: Activity; method in brief: as §2
CAKI-1 = assay: Cytotoxicity against human Caki1 cells assessed as cell growth at 10 uM; conditions: Homo sapiens, CAKI-1; read-out: Activity; method in brief: as §2
TK-10 = assay: Cytotoxicity against human TK10 cells assessed as cell growth at 10 uM; conditions: Homo sapiens, TK-10; read-out: Activity; method in brief: as §1
UO-31 = assay: Cytotoxicity against human UO31 cells assessed as cell growth at 10 uM; conditions: Homo sapiens, UO-31; read-out: Activity; method in brief: as §1
PC-3 = assay: Cytotoxicity against human PC3 cells assessed as cell growth at 10 uM; conditions: Homo sapiens, PC-3; read-out: Activity; method in brief: as §1
DU-145 = assay: Cytotoxicity against human DU145 cells assessed as cell growth at 10 uM; conditions: Homo sapiens, DU-145; read-out: Activity; method in brief: as §2
BT-549 = assay: Cytotoxicity against human BT549 cells assessed as cell growth at 10 uM; conditions: Homo sapiens, BT-549; read-out: Activity; method in brief: as §2
MDA-MB-468 = assay: Cytotoxicity against human MDA-MB-468 cells assessed as cell growth at 10 uM; conditions: Homo sapiens, MDA-MB-468; read-out: Activity; method in brief: as §1
[1] = Growth inhibition of human NCI60 cells at 10 uM after 48 hrs by sulforhodamine B assay relative to control; conditions: Homo sapiens, NCI60, 48 h; read-out: GI
Method in brief: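 Single 10 µM dose across the 60-line panel for 48 h, with the same culture, TCA fixation and SRB 515 nm read-out. Inhibition % = 100 − growth %, given as the mean over the 60 cell lines.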

Compound FC(F)(F)c1cc(Nc2nccc(-c3ccc(Nc4ccccc4)nc3)n2)cc(C(F)(F)F)c1 has a growth at 10 µM (HL-60(TB)) of 105%, a growth at 10 µM (K562) of 92.9% and a growth at 10 µM (MOLT-4) of 87.6%. It also gave a growth at 10 µM (EKVX) of 108%, a growth at 10 µM (NCI-H226) of 98% and a growth at 10 µM (NCI-H23) of 98.2%. For the same compound, the growth at 10 µM (NCI-H322M) was 96.6%, the growth at 10 µM (NCI-H460) was 109% and the growth at 10 µM (NCI-H522) was 96.5%. For the same compound, the growth at 10 µM (HCC 2998) was 100%, the growth at 10 µM (HCT-116) was 108% and the growth at 10 µM (HCT-15) was 97.4%. For the same compound, the growth at 10 µM (KM12) was 112%, the growth at 10 µM (SF-268) was 107% and the growth at 10 µM (SF-295) was 112%. It also gave a growth at 10 µM (SF-539) of 94.9%, a growth at 10 µM (U-251) of 104% and a growth at 10 µM (LOX IMVI) of 103%. For the same compound, the growth at 10 µM (Malme-3M) was 117%, the growth at 10 µM (SK-MEL-5) was 99.1% and the growth at 10 µM (UACC-257) was 99.5%. For the same compound, the growth at 10 µM (OVCAR-3) was 119%, the growth at 10 µM (OVCAR-4) was 105% and the growth at 10 µM (OVCAR-5) was 97.3%. For the same compound, the growth at 10 µM (OVCAR-8) was 97.2%, the growth at 10 µM (SK-OV-3) was 89.9% and the growth at 10 µM (786-0) was 105%. The growth at 10 µM (A498) was 104%, the growth at 10 µM (ACHN) was 91.3% and the growth at 10 µM (CAKI-1) was 98%. It also gave a growth at 10 µM (TK-10) of 119%, a growth at 10 µM (UO-31) of 79.5% and a growth at 10 µM (PC-3) of 95.2%. It also gave a growth at 10 µM (DU-145) of 111%, a growth at 10 µM (BT-549) of 105% and a growth at 10 µM (MDA-MB-468) of 89.6%. It also gave an inhibition of growth at 10 µM [1] of 0.2%.
FC(F)(F)c1cc(Nc2nccc(-c3cccnc3)n2)cc(C(F)(F)F)c1 showed a growth at 10 µM (HL-60(TB)) of 101%, a growth at 10 µM (K562) of 89.6% and a growth at 10 µM (MOLT-4) of 95%. The growth at 10 µM (EKVX) was 102%, the growth at 10 µM (NCI-H226) was 99.6% and the growth at 10 µM (NCI-H23) was 97.9%. The growth at 10 µM (NCI-H322M) was 97.5%, the growth at 10 µM (NCI-H460) was 103% and the growth at 10 µM (NCI-H522) was 86.5%. The growth at 10 µM (HCC 2998) was 118%, the growth at 10 µM (HCT-116) was 91.1% and the growth at 10 µM (HCT-15) was 92.7%. For the same compound, the growth at 10 µM (KM12) was 103%, the growth at 10 µM (SF-268) was 99.5% and the growth at 10 µM (SF-295) was 103%. For the same compound, the growth at 10 µM (SF-539) was 97.1%, the growth at 10 µM (U-251) was 98.7% and the growth at 10 µM (LOX IMVI) was 100%. It also gave a growth at 10 µM (Malme-3M) of 103%, a growth at 10 µM (SK-MEL-5) of 101% and a growth at 10 µM (UACC-257) of 111%. For the same compound, the growth at 10 µM (OVCAR-3) was 119%, the growth at 10 µM (OVCAR-4) was 121% and the growth at 10 µM (OVCAR-5) was 97%. For the same compound, the growth at 10 µM (OVCAR-8) was 102%, the growth at 10 µM (SK-OV-3) was 106% and the growth at 10 µM (786-0) was 97.1%. For the same compound, the growth at 10 µM (A498) was 103%, the growth at 10 µM (ACHN) was 102% and the growth at 10 µM (CAKI-1) was 91.5%. For the same compound, the growth at 10 µM (TK-10) was 106%, the growth at 10 µM (UO-31) was 101% and the growth at 10 µM (PC-3) was 105%. For the same compound, the growth at 10 µM (DU-145) was 106%, the growth at 10 µM (BT-549) was 107% and the growth at 10 µM (MDA-MB-468) was 98.4%. The inhibition of growth at 10 µM [1] was -0.32%.
